One data set concerns AChE. Nature of the data set: Selectivity index, ratio of CC50 for human SH-SY5Y cells to IC50 for inhibition of mouse brain AChE.
For data set [1], the target named is T1, Acetylcholinesterase (Mus musculus) (UniProt P21836).
T1 sequence (whole entry): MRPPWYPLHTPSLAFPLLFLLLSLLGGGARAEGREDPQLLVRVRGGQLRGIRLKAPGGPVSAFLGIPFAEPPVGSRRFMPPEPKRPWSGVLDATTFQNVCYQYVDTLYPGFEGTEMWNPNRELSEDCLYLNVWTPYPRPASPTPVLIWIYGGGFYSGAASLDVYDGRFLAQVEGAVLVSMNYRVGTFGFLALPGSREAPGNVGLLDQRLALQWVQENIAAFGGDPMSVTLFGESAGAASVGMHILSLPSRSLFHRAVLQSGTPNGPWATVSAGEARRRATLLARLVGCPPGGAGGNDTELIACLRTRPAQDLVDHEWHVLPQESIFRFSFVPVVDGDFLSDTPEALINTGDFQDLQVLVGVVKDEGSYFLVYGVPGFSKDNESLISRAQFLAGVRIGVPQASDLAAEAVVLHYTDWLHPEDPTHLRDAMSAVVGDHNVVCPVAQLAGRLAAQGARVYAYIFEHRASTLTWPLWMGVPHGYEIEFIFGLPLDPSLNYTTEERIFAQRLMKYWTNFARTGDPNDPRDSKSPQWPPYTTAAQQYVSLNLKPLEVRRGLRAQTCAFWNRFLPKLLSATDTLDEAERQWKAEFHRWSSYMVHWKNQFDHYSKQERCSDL
The note with it: at 10 µM.

Data set [2] in a line: Cmax in ICR mouse brain at 30 mg/kg, po measured after 40 mins by LCMS/MS method. It counts as ADME, organism-based. The arrangement: dose 30 mg/kg, route oral. Put shortly:
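ICR mice got a single oral dose of 30 mg/kg. At 40 min they were sacrificed and plasma and brain collected. Compound in both was quantified by LC-MS/MS. Log BB is the log of the brain-to-blood concentration ratio. Methods state n = 5, table footnote n = 6. Mean ± SEM.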

In another data set the target is Cholinesterase (Mus musculus, UniProt Q03311). Kind of data set: Inhibition of mouse plasma BuChE using S-butyrylacetylthiocholine iodide as substrate measured after 30 mins by Ellman's method relative to control. To be noted: read-out: IC50. Background: Ellman's reagent forms a yellow product with free thiols.
The next data set concerns SH-SY5Y. Kind of data set: Neuroprotective activity against copper-induced cytotoxicity in human SH-SY5Y cells expressing APP Swedish mutant assessed as increase in cell viability at 10 uM pre-incubated for 2 hrs followed by copper addition and measured after 24 hrs by MTT assay. It counts as functional, cell-based. In general terms: Tetrazolium dyes change colour on reduction, which living cells bring about.

The target in data set [3] is T2, Histamine H3 receptor (Homo sapiens, UniProt Q9Y5N1). Kind of data set: Inhibition of human H3R expressed in methylhistamine-induced human H3-bla U2OS cells incubated for 30 mins by beta-lactamase complementation technology. It counts as cell-based. The note with it: read-out: IC50. In a few lines:
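H3-bla U2OS cells co-express human H3R-Gal4-VP16 (TEV site) and β-arrestin/TEV protease with a UAS-β-lactamase reporter. IC50 came from log concentration-inhibition curves. Triplicates, three independent experiments.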

Data set [4] can be described thus: Acute toxicity ICR mouse assessed as effect on body weight change at 0 to 1000 mg/kg, po measured up to 14 days. It counts as organism-based. The note with it: in vivo, 336 h. Put shortly:
(§1)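 Male ICR mice (22 days, 20–22 g), n = 5 per group, chow and water ad libitum, 12 h light/dark cycle. Single oral dose of 0, 100, 200, 500 or 1000 mg/kg in 0.5% CMC-Na. Observed continuously for the first 4 h, intermittently over the next 24 h, then occasionally to 14 days. Euthanized on day 14.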

The next data set relates to BuChE. Kind of data set: Selectivity index, ratio of CC50 for human SH-SY5Y cells IC50 for mouse plasma BuChE. It counts as toxicity. In a few lines:
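SI is CC50 in SH-SY5Y divided by BuChE IC50. […] For IC50, mouse plasma BuChE was preincubated 30 min at 37 °C with DTNB and compound in 0.05 M PBS pH 8.0. Butyrylthiocholine iodide was added and A412 read; IC50 taken from log concentration–inhibition curves.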

Data set [5] relates to Mus musculus. Nature of the data set: Antialzheimer activity in ICR mouse model of scopolamine-induced cognitive deficit assessed as prolongation of scopolamine-induced latency at 10 to 30 mg/kg, po treated for 1 hr followed by scopolamine challenge for 30 mins by step-down passive avoidance test. It counts as functional, organism-based. Put shortly:
(§2)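 ICR mice, six weeks old, 18-22 g, either sex, n = 15/group. […] Step-down test used foot shock of 20 V, 0.5 mA, 2 s, with a training trial and a test 24 h later. Read-outs were latency to first step-down and number of shocks in 5 min. Mean ± SEM.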

Data set [6] in a line: Cytotoxicity in human SH-SY5Y cells assessed as reduction in cell viability after 72 hrs incubation by MTT assay. To be noted: SH-SY5Y cells.
The nature of data set [7]: Acute toxicity ICR mouse assessed as induction of abnormal behavior at 0 to 1000 mg/kg, po measured up to 14 days. It counts as organism-based. To be noted: in vivo, 336 h. In a few lines: as §1
The test system of data set [8] is Mus musculus. Kind of data set: Effect on latency time in ICR mouse model of scopolamine-induced cognitive deficit during training stage at 10 to 30 mg/kg, po treated for 1 hr followed by scopolamine challenge for 30 mins by step-down passive avoidance test. It counts as ADME, organism-based. The note with it: in vivo. In a few lines:
as §2

Another data set addresses T3, Acetylcholinesterase (Mus musculus, UniProt P21836).
T3 sequence (P21836 whole entry): T1 sequence (whole entry)
Nature of the data set: Inhibition of mouse brain AChE using acetylthiocholine iodide as substrate measured after 30 mins by Ellman's method. To be noted: read-out: IC50.

Data set [9] is described as follows: Acute toxicity ICR mouse assessed as induction of macroscopic abnormalities in liver at 0 to 1000 mg/kg, po measured after 14 da. It counts as organism-based. The note with it: in vivo. Put shortly: as §1
The next data set relates to H3R. Nature of the data set: Selectivity index, ratio of CC50 for human SH-SY5Y cells to IC50 for inhibition of human H3R expressed in methylhistamine-induced human H3-bla U2OS cells. To be noted: read-out: Ratio CC50/IC50. It counts as toxicity, cell-based. In a few lines: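 For IC50, H3-bla U2OS cells (human H3R–Gal4-VP16 plus β-arrestin/TEV, β-lactamase reporter) were seeded for 18 h. Compound was added for 30 min, then 400 nM methylhistamine (stock) for 5 h and FRET-B/G substrate for 2 h. Read 460/530 nm, triplicate per concentration, IC50 from log curves.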

The nature of data set [10]: Acute toxicity ICR mouse assessed as induction of macroscopic abnormalities in heart at 0 to 1000 mg/kg, po measured after 14 days. It counts as organism-based. To be noted: in vivo, 336 h. In a few lines: as §1
Data set [11] is described as follows: Acute toxicity ICR mouse assessed as mortality at 0 to 1000 mg/kg, po measured up to 14 days. It counts as organism-based. To be noted: in vivo, 336 h. In a few lines:
as §1

A further data set deals with BV-2. Nature of the data set: Antiinflammatory activity in mouse BV2 cells assessed as reduction in LPS-induced IL-6 production at 10 uM pretreated for 1 hr followed by LPS challenge and measured after 24 hrs by ELISA assay. It counts as functional, cell-based.
Data set [12] has as its target T2, Histamine H3 receptor. Nature of the data set: Inhibition of human H3R expressed in methylhistamine-induced human H3-bla U2OS cells at 10 uM incubated for 30 mins by beta-lactamase complementation technology relative to control. It counts as cell-based.
The nature of data set [13]: Acute toxicity ICR mouse assessed as effect on eating behavior at 0 to 1000 mg/kg, po measured up to 14 days. It counts as organism-based. To be noted: in vivo, 336 h. Put shortly: as §1
A short description of data set [14]: Acute toxicity ICR mouse assessed as induction of macroscopic abnormalities in kidney at 0 to 1000 mg/kg, po measured after 14 da. It counts as organism-based. The note with it: in vivo. In a few lines: as §1
Data set [15] is described as follows: AUC (0 to t) in ICR mouse at 30 mg/kg, po measured upto 48 hrs by LCMS/MS method. It counts as ADME, organism-based. The arrangement: time < 48 hr, dose 30 mg/kg, route oral. The note with it: in vivo.

The term inhibition denotes the share of the control response that was lost under treatment. A lower inhibition goes with a weak effect. By Cmax is commonly meant the maximum level reached in the sampled fluid or tissue. The IC50 is the concentration needed to halve the response being measured. As usually defined, the CC50 is the concentration that lowers cell viability or growth by half. The term AUC(0-t) denotes the area under the concentration-time curve up to a stated or last time point. Read a high AUC(0-t) as high exposure.

The source made the active and inactive calls. The rule behind the calls is not given here.

T2 sequence (Q9Y5N1 whole entry, the tested form may be a part): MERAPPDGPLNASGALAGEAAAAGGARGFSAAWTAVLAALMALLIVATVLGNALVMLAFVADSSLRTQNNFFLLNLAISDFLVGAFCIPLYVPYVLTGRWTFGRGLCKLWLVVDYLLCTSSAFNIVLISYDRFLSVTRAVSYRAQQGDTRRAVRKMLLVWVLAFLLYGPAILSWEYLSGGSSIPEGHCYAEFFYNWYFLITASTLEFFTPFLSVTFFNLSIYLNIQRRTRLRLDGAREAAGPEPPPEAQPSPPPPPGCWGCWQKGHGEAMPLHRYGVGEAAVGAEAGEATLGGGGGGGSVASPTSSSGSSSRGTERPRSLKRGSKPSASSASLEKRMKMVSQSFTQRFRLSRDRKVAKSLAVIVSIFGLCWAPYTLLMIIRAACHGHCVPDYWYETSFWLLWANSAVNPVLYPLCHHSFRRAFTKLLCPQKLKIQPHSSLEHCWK
Cholinesterase, sequence (Q03311 whole entry): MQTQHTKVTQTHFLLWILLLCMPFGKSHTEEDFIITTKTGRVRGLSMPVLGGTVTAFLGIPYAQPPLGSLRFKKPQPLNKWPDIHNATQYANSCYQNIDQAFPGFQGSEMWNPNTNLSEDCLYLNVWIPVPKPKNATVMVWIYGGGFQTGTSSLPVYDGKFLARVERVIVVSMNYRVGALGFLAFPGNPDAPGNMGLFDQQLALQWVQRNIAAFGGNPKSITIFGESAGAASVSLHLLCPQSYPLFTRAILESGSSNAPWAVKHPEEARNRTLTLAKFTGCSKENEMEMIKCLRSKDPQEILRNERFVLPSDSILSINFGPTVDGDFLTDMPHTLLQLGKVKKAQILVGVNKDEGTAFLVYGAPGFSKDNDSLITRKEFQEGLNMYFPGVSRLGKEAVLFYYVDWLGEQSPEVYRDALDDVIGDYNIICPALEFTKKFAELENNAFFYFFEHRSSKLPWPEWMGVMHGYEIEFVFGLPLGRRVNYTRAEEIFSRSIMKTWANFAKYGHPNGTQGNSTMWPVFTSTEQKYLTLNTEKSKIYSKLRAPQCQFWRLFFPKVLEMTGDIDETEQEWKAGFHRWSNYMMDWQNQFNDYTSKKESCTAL

Turning to `CCN(C)CCCCOc1ccc2c(=O)c(-c3ccc(OCCN4CCCCC4)cc3)coc2c1`, the selectivity ratio in the data set on AChE is above 1230; in the data set with BuChE, above 34.6; with H3R, above 370. The results for the inhibition (in data set [1]; against Histamine H3 receptor [12]) were 92.8% and 75.2%, respectively. Further, the highest concentration (Cmax) in [2] was 762 ng/mL. The figures for the concentration for half-maximal inhibition (IC50) at Cholinesterase, on Histamine H3 receptor [3] and on Acetylcholinesterase were 2890 nM, 270 nM and 81 nM, respectively. Further, the result in the data set with SH-SY5Y and with BV-2 was Active. The Activity result was “Non-Toxic” in data set [4]; “Dose-dependent effect” in the data set on Mus musculus [5]; “Non-Toxic” in [7]; “Non-Toxic” in the data set with Mus musculus [8]; “Non-Toxic” in [9]; “Non-Toxic” in [10]. Also, the Activity result in [11], in data set [13] and in data set [14] was “Non-Toxic” in each case. In data set [6], the half-maximal cytotoxic concentration (CC50) at 72 h was above 100000 nM. In data set [15], the exposure AUC(0-t) at 48 h amounted to 325 ng·h/mL.

Values taken from ChEMBL document CHEMBL4433203, “Design, synthesis, and evaluation of isoflavone analogs as multifunctional agents for the treatment of Alzheimer's disease” (Eur J Med Chem, 2019).
